Assay results pooled from the literature.

Structure (SMILES) | cell line | observed | mode | method | time | quantity | result
O=C(O)C(Cl)Cl | BCPAP | cell growth or viability |  | MTT | 72 h | IC50 | > 50000 nM
COc1ccc2c(c1)c(C(=O)C(=O)NCCc1c[nH]c3ccccc13)cn2Cc1ccc(Cl)cc1 | C4-2 | cell growth or viability |  | MTT |  | IC50 | > 100000 nM
Cc1c2cnccc2c(C)c2c1c1ccccc1n2CCCCCCNCc1ccccc1 | MDA-MB-468 | cell growth or viability |  | MTT |  | IC50 | 720 nM
O=C(NCCc1c[nH]c2ccccc12)C(=O)c1cn(Cc2ccc(Cl)cc2)c2ccc(F)cc12 | C4-2 | cell growth or viability |  | MTT |  | IC50 | > 100000 nM
Cn1cncc1[C@@](N)(c1ccc(Cl)cc1)c1ccc2c(c1)c(-c1cccc(Cl)c1)cc(=O)n2C | HN-6 | cell growth or viability |  |  | 72 h | IC50 | 2270 nM
c1ccc([C@@H]2C[C@H]2NC2CCNCC2)cc1 | MV4-11 | cell growth or viability |  | resazurin | 96 h | EC50 | 0.48 nM
COc1cccc2c1C(=O)c1c(O)c3c(c(O)c1C2=O)C[C@@](O)(C(=O)CO)C[C@@H]3O[C@H]1C[C@H](N)[C@H](O)[C@H](C)O1 | C6 | cell growth or viability |  | SRB | 72 h | IC50 | 500 nM
c1ccc2c(NCCCCCCNc3c4ccccc4nc4ccccc34)c3ccccc3nc2c1 | MDA-MB-468 | cell growth or viability |  | MTT |  | IC50 | 96 nM
COc1cc(O)c2c(=O)c(OC)c(-c3ccc(O)cc3)oc2c1 | RBL-2H3 | degranulation | inhibitor |  |  | IC50 | 80400 nM
CCn1cc(C(=O)C(=O)NCCc2c[nH]c3ccccc23)c2ccccc21 | C4-2 | cell growth or viability |  | MTT |  | IC50 | > 100000 nM
CC(C)[C@@H]1NC(=O)[C@H](C)OC(=O)[C@@H](C(C)C)NC(=O)[C@@H](C(C)C)OC(=O)[C@H](C(C)C)NC(=O)[C@H](C)OC(=O)[C@@H](C(C)C)NC(=O)[C@@H](C(C)C)OC(=O)[C@H](C(C)C)NC(=O)[C@H](C)OC(=O)[C@@H](C(C)C)NC(=O)[C@@H](C(C)C)OC1=O | C6 | cell growth or viability |  | SRB |  | IC50 | 24 nM
